Key:
[1] = Competitive inhibition of purified Escherichia coli thymidylate synthetase using t5-[3H]-2'-deoxyuridine 5'-phosphate as substrate after 7 mins by double reciprocal plot method
Procedure, shortened: (§1)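 Thymidylate synthetase was purified from E. coli, calf thymus or Ehrlich ascites tumor cells. Inhibition constants came from double-reciprocal plots of velocity against substrate concentration. Each plot used five substrate concentrations and at least two inhibitor concentrations.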

Thymidylate synthase [2] = target: Thymidylate synthase (Mus musculus, UniProt P07607); experiment: Competitive inhibition of purified mouse Ehrlich ascites tumor cell thymidylate synthetase using 5-[3H]-2'-deoxyuridine 5'-phosphate as substrate after 7 mins by double reciprocal plot method; procedure, shortened: as §1
Thymidylate synthase [3] = target: T1, Thymidylate synthase (Bos taurus, UniProt Q2TA32); experiment: Noncompetitive inhibition of purified calf thymus thymidylate synthetase using 5-[3H]-2'-deoxyuridine 5'-phosphate as substrate after 7 mins by double reciprocal plot method; procedure, shortened: as §1
Thymidylate synthase [4] = target: T1, Thymidylate synthase; experiment: Competitive inhibition of purified calf thymus thymidylate synthetase using 5-[3H]-2'-deoxyuridine 5'-phosphate as substrate after 7 mins by double reciprocal plot method; procedure, shortened: as §1
[5] = Ratio of Ki for purified mouse Ehrlich ascites tumor cell thymidylate synthetase to Ki for purified calf thymus thymidylate synthetase

Sequence of Thymidylate synthase (Mus musculus, UniProt P07607) (P07607 whole entry): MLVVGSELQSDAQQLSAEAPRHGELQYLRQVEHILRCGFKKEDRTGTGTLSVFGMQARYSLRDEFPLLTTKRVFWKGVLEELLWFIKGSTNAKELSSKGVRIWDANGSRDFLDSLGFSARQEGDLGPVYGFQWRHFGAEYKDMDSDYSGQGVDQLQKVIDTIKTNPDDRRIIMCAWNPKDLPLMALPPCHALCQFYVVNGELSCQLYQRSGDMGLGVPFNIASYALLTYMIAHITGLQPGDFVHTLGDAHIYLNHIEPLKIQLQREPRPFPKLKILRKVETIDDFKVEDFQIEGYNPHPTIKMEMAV
T1 sequence (Q2TA32 whole entry): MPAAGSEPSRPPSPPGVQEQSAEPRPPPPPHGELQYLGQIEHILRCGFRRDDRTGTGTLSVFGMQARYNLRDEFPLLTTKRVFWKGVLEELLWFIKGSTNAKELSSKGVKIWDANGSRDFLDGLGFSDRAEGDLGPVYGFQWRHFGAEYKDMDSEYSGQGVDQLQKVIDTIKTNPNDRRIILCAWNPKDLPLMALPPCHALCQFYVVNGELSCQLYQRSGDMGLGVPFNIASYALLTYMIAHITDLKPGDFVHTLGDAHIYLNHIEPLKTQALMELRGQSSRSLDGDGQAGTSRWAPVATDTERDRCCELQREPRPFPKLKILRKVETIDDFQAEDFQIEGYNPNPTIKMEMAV

Row | SMILES | Ki [1] [µM] | Ki (Thymidylate synthase [2]) [µM] | Ki (Thymidylate synthase [3]) [µM] | Ki (Thymidylate synthase [4]) [µM] | Ratio Ki [5]
1 | O=c1[nH]c(=O)n([C@H]2C[C@H](O)[C@@H](COP(=O)(O)O)O2)cc1CN1CCCC1 | 56 | 27 | 43 | – | –
2 | CN(C)CCNCc1cn([C@H]2C[C@H](O)[C@@H](COP(=O)(O)O)O2)c(=O)[nH]c1=O | 6 | 14 | – | 3.1 | 4
3 | CN(C)Cc1cn([C@H]2C[C@H](O)[C@@H](COP(=O)(O)O)O2)c(=O)[nH]c1=O | 90 | 73 | – | 110 | –
4 | O=c1ccn([C@H]2C[C@H](O)[C@@H](COP(=O)(O)O)O2)c(=O)[nH]1 [DEOXYURIDINE MONOPHOSPHATE] | 7.6 | 6.5 | – | 8 | –

Reference: ChEMBL document CHEMBL3244410, “Thymidylate synthetase inhibitors. Synthesis of N-substituted 5-aminomethyl-2'-deoxyuridine 5'-phosphates” (J Med Chem, 1977)
